Data reported in ChEMBL document CHEMBL1143029, “Heme oxygenase inhibition by 2-oxy-substituted 1-(1H-imidazol-1-yl)-4-phenylbutanes: effect of halogen substitution in the phenyl ring” (Bioorg Med Chem, 2007).

How the values were obtained:
[1] = molecular target: T1, Heme oxygenase 1 (Rattus norvegicus, UniProt P06762); test: Inhibition of Sprague-Dawley rat spleen microsome HO1; format: microsomes
T1 sequence (P06762 whole entry): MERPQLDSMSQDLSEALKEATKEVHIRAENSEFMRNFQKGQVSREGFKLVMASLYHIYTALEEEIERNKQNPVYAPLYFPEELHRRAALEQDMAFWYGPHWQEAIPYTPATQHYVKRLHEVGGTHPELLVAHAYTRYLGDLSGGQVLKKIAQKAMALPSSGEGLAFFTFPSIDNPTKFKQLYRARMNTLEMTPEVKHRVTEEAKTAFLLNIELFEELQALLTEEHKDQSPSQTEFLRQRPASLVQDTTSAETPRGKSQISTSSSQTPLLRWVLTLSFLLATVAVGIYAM

[2] = organism: Rattus norvegicus; test: Selectivity index, ratio of IC50 for Sprague-Dawley rat brain HO2 to IC50 for Sprague-Dawley rat spleen HO1; format: tissue-based
Method in brief: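 Ratio of IC50(HO-2) to IC50(HO-1). HO-2 comes from Sprague-Dawley rat brain microsomes and HO-1 from spleen microsomes. Both were assayed identically: methemalbumin substrate, 10 min inhibitor pre-incubation at 37 °C, 15 min reaction with 1 mM NADPH, and CO measured by GC. Each IC50 was derived from sigmoidal dose–response fits of percent-control activity.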

[3] = molecular target: T2, Heme oxygenase 2 (Rattus norvegicus) (UniProt P23711); test: Inhibition of Sprague-Dawley rat brain microsome HO2 at 100 uM relative to control
T2 sequence (whole entry): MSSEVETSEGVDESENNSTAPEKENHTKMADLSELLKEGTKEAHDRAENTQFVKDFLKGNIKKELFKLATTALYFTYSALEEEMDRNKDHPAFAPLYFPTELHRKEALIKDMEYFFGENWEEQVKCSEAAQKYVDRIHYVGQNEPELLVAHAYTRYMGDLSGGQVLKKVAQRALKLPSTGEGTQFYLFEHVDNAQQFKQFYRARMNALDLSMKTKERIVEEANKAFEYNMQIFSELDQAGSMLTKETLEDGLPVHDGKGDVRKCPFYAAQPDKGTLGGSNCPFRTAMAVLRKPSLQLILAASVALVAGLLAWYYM
Method in brief: (§1)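 Spleen (HO-1) or brain (HO-2) microsomes from Sprague-Dawley rats, at 1 mg/mL protein in 100 mM phosphate buffer pH 7.4 with methemalbumin (heme–albumin) as substrate. Inhibitor hydrochloride pre-incubated 10 min at 37 °C, then 1 mM NADPH added for 15 min at 37 °C. Stopped by freezing on dry ice. CO formed measured by gas chromatography; activity given as percent of no-inhibitor control.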

[4] = molecular target: T3, Heme oxygenase 2 (Rattus norvegicus, UniProt P23711); test: Inhibition of Sprague-Dawley rat brain microsome HO2
T3 sequence (P23711 whole entry): T2 sequence (whole entry)

[5] = molecular target: T2, Heme oxygenase 2 (Rattus norvegicus); test: Inhibition of Sprague-Dawley rat brain microsome HO2 at 0.1 uM relative to control; method in brief: as §1
[6] = molecular target: T4, Heme oxygenase 1 (Rattus norvegicus) (UniProt P06762); settings: Sprague-Dawley, Spleen, Microsome, 100 uM
T4 sequence (whole entry): T1 sequence (P06762 whole entry)

[7] = molecular target: T4, Heme oxygenase 1 (Rattus norvegicus); test: Inhibition of Sprague-Dawley rat spleen microsome HO1 at 0.1 uM relative to control; format: microsomes; method in brief: as §1
[8] = molecular target: T4, Heme oxygenase 1 (Rattus norvegicus); test: Inhibition of Sprague-Dawley rat spleen microsome HO1 at 0.01 uM relative to control; format: microsomes

| IC50 [1] | inhibition [3] | IC50 [4] | SMILES | Ratio IC50 [2] | further results |
| --- | --- | --- | --- | --- | --- |
| – | 90% | – | OC(CCc1ccc(Cl)cc1)Cn1ccnc1 (stereo not given) | 8 | – |
| 3.8 µM | – | > 100 µM | Fc1ccc(CCC2(Cn3ccnc3)OCCO2)cc1 | > 26.3 | – |
| – | 60% | – | O=C(CCc1ccc(I)cc1)Cn1ccnc1 | 16.4 | inhibition [5]: 10%; inhibition [6]: 80%; inhibition [7]: 44% |
| – | – | 1.8 µM | OC(CCc1ccc(I)cc1)Cn1ccnc1 (stereo not given) | – | – |
| – | 60% | 1.9 µM | O=C(CCc1ccc(F)cc1)Cn1ccnc1 | 1.4 | inhibition [5]: 10%; inhibition [6]: 80% |
| – | – | > 100 µM | Brc1ccc(CCC2(Cn3ccnc3)OCCO2)cc1 | > 52.6 | – |
| – | – | – | OC(CCc1ccc(Br)cc1)Cn1ccnc1 (stereo not given) | – | inhibition [8]: 8%; inhibition [7]: 55% |
| – | 60% | 9.5 µM | O=C(CCc1ccc(Br)cc1)Cn1ccnc1 | – | – |
| – | 60% | – | O=C(CCc1ccccc1)Cn1ccnc1 | – | inhibition [6]: 80% |
| 3.7 µM | – | > 100 µM | Ic1ccc(CCC2(Cn3ccnc3)OCCO2)cc1 | > 27 | – |
| 6.2 µM | – | – | OC(CCc1ccccc1)Cn1ccnc1 (stereo not given) | 2.6 | – |
| – | – | > 100 µM | c1ccc(CCC2(Cn3ccnc3)OCCO2)cc1 | – | – |

| SMILES | IC50 [1] | inhibition [3] | IC50 [4] | Ratio IC50 [2] | further results |
| --- | --- | --- | --- | --- | --- |
| Clc1ccc(CCC2(Cn3ccnc3)OCCO2)cc1 | 4.3 µM | – | – | > 23.2 | – |
| Nc1ccc(SC[C@@H]2CO[C@](CCc3ccc(Cl)cc3)(Cn3ccnc3)O2)cc1 [AZALANSTAT] | 5.3 µM | – | 24.5 µM | 4.6 | – |
